Test results published in ChEMBL document CHEMBL1138558, “Synthesis of some new 1,2,4-triazoles, their Mannich and Schiff bases and evaluation of their antimicrobial activities” (2009).
The source made the active and inactive calls. The calls are words filed in the database; no cut-off is given here.

test system: Yersinia pseudotuberculosis; assay: Antimicrobial activity against Yersinia pseudotuberculosis ATCC 911 at 10 mg/mL after 18 hrs by agar-well diffusion method; type: functional; conditions: not given
Method in brief: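 Bacteria suspended in Mueller Hinton broth at about 10⁶ cfu/mL, flood-inoculated onto Mueller Hinton agar and dried. Test substance placed into 5-mm wells bored with a sterile cork-borer. Incubation 18 h at 35 °C, then the inhibition zone around each well measured.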

SMILES	inhibition zone (IZ)
S=c1oc(CSc2nnc(-c3ccncc3)n2-c2ccccc2)nn1CNCCN1CCOCC1	inactive
O=C(CSc1nnc(-c2ccncc2)n1-c1ccccc1)N/N=C/c1c(Cl)cccc1Cl	inactive
Cc1ccc(-n2c(S)nnc2CSc2nnc(-c3ccncc3)n2-c2ccccc2)cc1	inactive
S=c1n(CN2CCN(Cn3nc(-c4ccncc4)n(-c4ccccc4)c3=S)CC2)nc(-c2ccncc2)n1-c1ccccc1	inactive
Cc1ccc(NC(=S)NNC(=O)CSc2nnc(-c3ccncc3)n2-c2ccccc2)cc1	inactive
CCOC(=O)CSc1nnc(-c2ccncc2)n1-c1ccccc1	inactive
Sc1nnc(CSc2nnc(-c3ccncc3)n2-c2ccccc2)o1	inactive
O=C(CSc1nnc(-c2ccncc2)n1-c1ccccc1)N/N=C/c1ccncc1	inactive
Sc1nnc(-c2ccncc2)n1-c1ccccc1	inactive

test system: Candida tropicalis; assay: Antimicrobial activity against Candida tropicalis ATCC 13803 at 10 mg/mL after 18 hrs by agar-well diffusion method; type: functional; conditions: not given
Method in brief: (§1)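 Candida cultures were suspended in Mueller Hinton broth at about 10⁶ cfu/mL, flood-inoculated onto Sabouraud dextrose agar and dried. Test solution was loaded into 5-mm wells bored in the agar. Plates were incubated 18 h at 35 °C, and activity was scored as the inhibition zone around each well.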

SMILES	inhibition zone (IZ)
S=c1oc(CSc2nnc(-c3ccncc3)n2-c2ccccc2)nn1CNCCN1CCOCC1	inactive
O=C(CSc1nnc(-c2ccncc2)n1-c1ccccc1)N/N=C/c1c(Cl)cccc1Cl	inactive
Cc1ccc(-n2c(S)nnc2CSc2nnc(-c3ccncc3)n2-c2ccccc2)cc1	inactive
S=c1n(CN2CCN(Cn3nc(-c4ccncc4)n(-c4ccccc4)c3=S)CC2)nc(-c2ccncc2)n1-c1ccccc1	inactive
O=C(CSc1nnc(-c2ccncc2)n1-c1ccccc1)N/N=C/c1ccncc1	inactive
Sc1nnc(-c2ccncc2)n1-c1ccccc1	inactive

same assay, conditions: ATCC 13803, 18 h, read-out: IZ

SMILES	zone of inhibition at 10000 µg/mL [mm]
Cc1ccc(NC(=S)NNC(=O)CSc2nnc(-c3ccncc3)n2-c2ccccc2)cc1	7
CCOC(=O)CSc1nnc(-c2ccncc2)n1-c1ccccc1	13
Sc1nnc(CSc2nnc(-c3ccncc3)n2-c2ccccc2)o1	6

test system: Escherichia coli; assay: Antimicrobial activity against Escherichia coli ATCC 25922 at 10 mg/mL after 18 hrs by agar-well diffusion method; type: functional; conditions: not given
Method in brief: (§2)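 Agar-well diffusion: each bacterium suspended in Mueller Hinton broth at about 10⁶ cfu/mL, flood-inoculated onto Mueller Hinton agar and dried. 5-mm wells were cut with a sterile cork-borer and filled with the test solution. Plates were incubated 18 h at 35 °C. The read-out was the diameter of the inhibition zone.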

SMILES	inhibition zone (IZ)
O=C(CSc1nnc(-c2ccncc2)n1-c1ccccc1)N/N=C/c1c(Cl)cccc1Cl	inactive
Cc1ccc(-n2c(S)nnc2CSc2nnc(-c3ccncc3)n2-c2ccccc2)cc1	inactive
S=c1n(CN2CCN(Cn3nc(-c4ccncc4)n(-c4ccccc4)c3=S)CC2)nc(-c2ccncc2)n1-c1ccccc1	inactive
Cc1ccc(NC(=S)NNC(=O)CSc2nnc(-c3ccncc3)n2-c2ccccc2)cc1	inactive
CCOC(=O)CSc1nnc(-c2ccncc2)n1-c1ccccc1	inactive
Sc1nnc(CSc2nnc(-c3ccncc3)n2-c2ccccc2)o1	inactive
O=C(CSc1nnc(-c2ccncc2)n1-c1ccccc1)N/N=C/c1ccncc1	inactive
Sc1nnc(-c2ccncc2)n1-c1ccccc1	inactive

same assay, conditions: ATCC 25922, 18 h, read-out: IZ

SMILES	zone of inhibition at 10000 µg/mL [mm]
S=c1oc(CSc2nnc(-c3ccncc3)n2-c2ccccc2)nn1CNCCN1CCOCC1	6

test system: Candida albicans; assay: Antimicrobial activity against Candida albicans ATCC 60193 at 10 mg/mL after 18 hrs by agar-well diffusion method; type: functional; conditions: not given; method in brief: as §1

SMILES	inhibition zone (IZ)
S=c1oc(CSc2nnc(-c3ccncc3)n2-c2ccccc2)nn1CNCCN1CCOCC1	inactive
O=C(CSc1nnc(-c2ccncc2)n1-c1ccccc1)N/N=C/c1c(Cl)cccc1Cl	inactive
Cc1ccc(-n2c(S)nnc2CSc2nnc(-c3ccncc3)n2-c2ccccc2)cc1	inactive
S=c1n(CN2CCN(Cn3nc(-c4ccncc4)n(-c4ccccc4)c3=S)CC2)nc(-c2ccncc2)n1-c1ccccc1	inactive
O=C(CSc1nnc(-c2ccncc2)n1-c1ccccc1)N/N=C/c1ccncc1	inactive
Sc1nnc(-c2ccncc2)n1-c1ccccc1	inactive

same assay, conditions: ATCC 60193, 18 h, read-out: IZ

SMILES	zone of inhibition at 10000 µg/mL [mm]
Cc1ccc(NC(=S)NNC(=O)CSc2nnc(-c3ccncc3)n2-c2ccccc2)cc1	7
CCOC(=O)CSc1nnc(-c2ccncc2)n1-c1ccccc1	13
Sc1nnc(CSc2nnc(-c3ccncc3)n2-c2ccccc2)o1	6

test system: Bacillus cereus; assay: Antimicrobial activity against Bacillus cereus 702 Roma at 10 mg/mL after 18 hrs by agar-well diffusion method; type: functional; conditions: not given; method in brief: as §2

SMILES	inhibition zone (IZ)
S=c1oc(CSc2nnc(-c3ccncc3)n2-c2ccccc2)nn1CNCCN1CCOCC1	inactive
O=C(CSc1nnc(-c2ccncc2)n1-c1ccccc1)N/N=C/c1c(Cl)cccc1Cl	inactive
S=c1n(CN2CCN(Cn3nc(-c4ccncc4)n(-c4ccccc4)c3=S)CC2)nc(-c2ccncc2)n1-c1ccccc1	inactive
Cc1ccc(NC(=S)NNC(=O)CSc2nnc(-c3ccncc3)n2-c2ccccc2)cc1	inactive
CCOC(=O)CSc1nnc(-c2ccncc2)n1-c1ccccc1	inactive
O=C(CSc1nnc(-c2ccncc2)n1-c1ccccc1)N/N=C/c1ccncc1	inactive
Sc1nnc(-c2ccncc2)n1-c1ccccc1	inactive

same assay, conditions: read-out: IZ

SMILES	zone of inhibition at 10000 µg/mL [mm]
Cc1ccc(-n2c(S)nnc2CSc2nnc(-c3ccncc3)n2-c2ccccc2)cc1	6
Sc1nnc(CSc2nnc(-c3ccncc3)n2-c2ccccc2)o1	6

test system: Enterococcus faecalis; assay: Antimicrobial activity against Enterococcus faecalis ATCC 29212 at 10 mg/mL after 18 hrs by agar-well diffusion method; type: functional; conditions: not given; method in brief: as §2

SMILES	inhibition zone (IZ)
S=c1oc(CSc2nnc(-c3ccncc3)n2-c2ccccc2)nn1CNCCN1CCOCC1	inactive
O=C(CSc1nnc(-c2ccncc2)n1-c1ccccc1)N/N=C/c1c(Cl)cccc1Cl	inactive
S=c1n(CN2CCN(Cn3nc(-c4ccncc4)n(-c4ccccc4)c3=S)CC2)nc(-c2ccncc2)n1-c1ccccc1	inactive
Cc1ccc(NC(=S)NNC(=O)CSc2nnc(-c3ccncc3)n2-c2ccccc2)cc1	inactive
CCOC(=O)CSc1nnc(-c2ccncc2)n1-c1ccccc1	inactive
Sc1nnc(CSc2nnc(-c3ccncc3)n2-c2ccccc2)o1	inactive
O=C(CSc1nnc(-c2ccncc2)n1-c1ccccc1)N/N=C/c1ccncc1	inactive
Sc1nnc(-c2ccncc2)n1-c1ccccc1	inactive

same assay, conditions: ATCC 29212, 18 h, read-out: IZ

SMILES	zone of inhibition at 10000 µg/mL [mm]
Cc1ccc(-n2c(S)nnc2CSc2nnc(-c3ccncc3)n2-c2ccccc2)cc1	15

test system: Staphylococcus aureus; assay: Antimicrobial activity against Staphylococcus aureus ATCC 25923 at 10 mg/mL after 18 hrs by agar-well diffusion method; type: functional; conditions: not given; method in brief: as §2

SMILES	inhibition zone (IZ)
S=c1oc(CSc2nnc(-c3ccncc3)n2-c2ccccc2)nn1CNCCN1CCOCC1	inactive
O=C(CSc1nnc(-c2ccncc2)n1-c1ccccc1)N/N=C/c1c(Cl)cccc1Cl	inactive
Cc1ccc(-n2c(S)nnc2CSc2nnc(-c3ccncc3)n2-c2ccccc2)cc1	inactive
S=c1n(CN2CCN(Cn3nc(-c4ccncc4)n(-c4ccccc4)c3=S)CC2)nc(-c2ccncc2)n1-c1ccccc1	inactive
Cc1ccc(NC(=S)NNC(=O)CSc2nnc(-c3ccncc3)n2-c2ccccc2)cc1	inactive
CCOC(=O)CSc1nnc(-c2ccncc2)n1-c1ccccc1	inactive
O=C(CSc1nnc(-c2ccncc2)n1-c1ccccc1)N/N=C/c1ccncc1	inactive
Sc1nnc(-c2ccncc2)n1-c1ccccc1	inactive

same assay, conditions: ATCC 25923, 18 h, read-out: IZ

SMILES	zone of inhibition at 10000 µg/mL [mm]
Sc1nnc(CSc2nnc(-c3ccncc3)n2-c2ccccc2)o1	8

test system: Pseudomonas aeruginosa; assay: Antimicrobial activity against Pseudomonas aeruginosa ATCC 27853 at 10 mg/mL after 18 hrs by agar-well diffusion method; type: functional; conditions: not given; method in brief: as §2

SMILES	inhibition zone (IZ)
S=c1oc(CSc2nnc(-c3ccncc3)n2-c2ccccc2)nn1CNCCN1CCOCC1	inactive
O=C(CSc1nnc(-c2ccncc2)n1-c1ccccc1)N/N=C/c1c(Cl)cccc1Cl	inactive
Cc1ccc(-n2c(S)nnc2CSc2nnc(-c3ccncc3)n2-c2ccccc2)cc1	inactive
S=c1n(CN2CCN(Cn3nc(-c4ccncc4)n(-c4ccccc4)c3=S)CC2)nc(-c2ccncc2)n1-c1ccccc1	inactive
Cc1ccc(NC(=S)NNC(=O)CSc2nnc(-c3ccncc3)n2-c2ccccc2)cc1	inactive
CCOC(=O)CSc1nnc(-c2ccncc2)n1-c1ccccc1	inactive
Sc1nnc(CSc2nnc(-c3ccncc3)n2-c2ccccc2)o1	inactive
O=C(CSc1nnc(-c2ccncc2)n1-c1ccccc1)N/N=C/c1ccncc1	inactive
Sc1nnc(-c2ccncc2)n1-c1ccccc1	inactive
